The first experiment relates to HCT-15. As to the kind of experiment: Cytotoxicity against human HCT15 cells after 2 days by automatic ELISA reader system. To be noted: HCT-15, 48 h. Type of experiment: functional, cell-based. The method, boiled down:
(§1)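 Cells seeded at 2–4 × 10⁴ per well and grown overnight in medium with 10% FBS, 5% CO₂, 37 °C. Compound added on day 2; on day 4 CCK-8 solution added and incubated a further 4 h. Absorbance read at 450 nm and fitted to a four-parameter logistic equation for IC₅₀.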
Consider `Oc1cccc(-c2cc(-c3ccccc3)nc(-c3ccccn3)c2)c1`, for which half-maximal inhibition (IC50) was put at 20.9 µM.

Take `Oc1cccc(-c2cc(-c3ccccc3)cc(-c3ccncc3)n2)c1`: the IC50 (as a rule, the concentration at which inhibition is half-maximal) was found to be 27.4 µM.

In turn, `Oc1cccc(-c2cc(-c3ccccc3)nc(-c3cccs3)c2)c1` showed an IC50 of 14.1 µM.

With `Oc1cccc(-c2cc(-c3ccccc3)cc(-c3ccsc3)n2)c1`, inhibition was half-maximal at 7.66 µM (IC50).

In turn, `Oc1cccc(-c2cc(-c3ccccc3)nc(-c3cccnc3)c2)c1` displayed a half-maximal inhibitory concentration (IC50) of 18.4 µM.

Regarding `Oc1cccc(-c2cc(-c3ccccc3)nc(-c3ccccc3)c2)c1`, half-maximal inhibition (IC50) required 17.9 µM.

`Oc1cccc(-c2cc(-c3ccccc3)cc(-c3ccccc3)n2)c1` had an IC50 of 9.95 µM.

The subject of a further experiment is DU-145. As to the kind of experiment: Cytotoxicity against human DU145 cells after 2 days by automatic ELISA reader system. Type of experiment: functional, cell-based. To be noted: DU-145, 48 h. An outline of the steps: as §1
Turning to `Oc1cccc(-c2cc(-c3ccccc3)nc(-c3ccccn3)c2)c1`, the IC50 was determined as 15.5 µM.

`Oc1cccc(-c2cc(-c3ccccc3)cc(-c3ccncc3)n2)c1` yielded an IC50 of 19.2 µM.

On to `Oc1cccc(-c2cc(-c3ccccc3)nc(-c3cccs3)c2)c1`, for which the 50% inhibitory concentration (IC50) is 19.7 µM.

`Oc1cccc(-c2cc(-c3ccccc3)cc(-c3ccsc3)n2)c1` showed an IC50 of 11.7 µM.

For the molecule `Oc1cccc(-c2cc(-c3ccccc3)nc(-c3cccnc3)c2)c1`, the concentration for half-maximal inhibition (IC50) came out at 18.9 µM.

The molecule `Oc1cccc(-c2cc(-c3ccccc3)nc(-c3ccccc3)c2)c1` displayed an IC50 of 17.9 µM.

Molecule `Oc1cccc(-c2cc(-c3ccccc3)cc(-c3ccccc3)n2)c1` came in with a 50% inhibitory concentration (IC50) of 17.9 µM.

The next experiment has as its system MDA-MB-231. As to the kind of experiment: Cytotoxicity against human MDA-MB-231 cells after 2 days by automatic ELISA reader system. The note with it: MDA-MB-231, 48 h. It is filed as functional, cell-based. The method, boiled down: as §1
`Oc1cccc(-c2cc(-c3ccccc3)nc(-c3ccccn3)c2)c1`: the IC50 amounted to 18.7 µM.

Turning to `Oc1cccc(-c2cc(-c3ccccc3)cc(-c3ccncc3)n2)c1`, the IC50 is 10.4 µM.

With `Oc1cccc(-c2cc(-c3ccccc3)nc(-c3cccs3)c2)c1`, the 50% inhibitory concentration (IC50) was determined as 17.7 µM.

Consider `Oc1cccc(-c2cc(-c3ccccc3)cc(-c3ccsc3)n2)c1`, for which 12.1 µM corresponded to half-maximal inhibition (IC50).

With `Oc1cccc(-c2cc(-c3ccccc3)nc(-c3cccnc3)c2)c1`, the IC50 was found to be 22.8 µM.

For `Oc1cccc(-c2cc(-c3ccccc3)nc(-c3ccccc3)c2)c1`, the IC50 stood at 19.5 µM.

`Oc1cccc(-c2cc(-c3ccccc3)cc(-c3ccccc3)n2)c1`: the concentration for half-maximal inhibition (IC50) was 19.3 µM.

The test system of a further experiment is HeLa. As to the kind of experiment: Cytotoxicity against human HeLa cells after 2 days by automatic ELISA reader system. Type of experiment: functional, cell-based. The note with it: 48 h. An outline of the steps:
as §1
As for `Oc1cccc(-c2cc(-c3ccccc3)nc(-c3ccccn3)c2)c1`, the half-inhibitory concentration (IC50) worked out at 29.8 µM.

The molecule `Oc1cccc(-c2cc(-c3ccccc3)cc(-c3ccncc3)n2)c1` displayed an IC50 of 28.1 µM.

In turn, `Oc1cccc(-c2cc(-c3ccccc3)nc(-c3cccs3)c2)c1` registered an IC50 of 15.3 µM.

Molecule `Oc1cccc(-c2cc(-c3ccccc3)cc(-c3ccsc3)n2)c1` had a half-maximal inhibitory concentration (IC50) of 13.8 µM.

`Oc1cccc(-c2cc(-c3ccccc3)nc(-c3cccnc3)c2)c1` yielded an IC50 of 17.5 µM.

For `Oc1cccc(-c2cc(-c3ccccc3)nc(-c3ccccc3)c2)c1`, it took 15.1 µM to reach half-maximal inhibition (IC50).

For `Oc1cccc(-c2cc(-c3ccccc3)cc(-c3ccccc3)n2)c1`, inhibition was half-maximal at 16.1 µM (IC50).

The next experiment has as its target T1, DNA topoisomerase 1 (Homo sapiens) (UniProt P11387).
T1 sequence (whole entry): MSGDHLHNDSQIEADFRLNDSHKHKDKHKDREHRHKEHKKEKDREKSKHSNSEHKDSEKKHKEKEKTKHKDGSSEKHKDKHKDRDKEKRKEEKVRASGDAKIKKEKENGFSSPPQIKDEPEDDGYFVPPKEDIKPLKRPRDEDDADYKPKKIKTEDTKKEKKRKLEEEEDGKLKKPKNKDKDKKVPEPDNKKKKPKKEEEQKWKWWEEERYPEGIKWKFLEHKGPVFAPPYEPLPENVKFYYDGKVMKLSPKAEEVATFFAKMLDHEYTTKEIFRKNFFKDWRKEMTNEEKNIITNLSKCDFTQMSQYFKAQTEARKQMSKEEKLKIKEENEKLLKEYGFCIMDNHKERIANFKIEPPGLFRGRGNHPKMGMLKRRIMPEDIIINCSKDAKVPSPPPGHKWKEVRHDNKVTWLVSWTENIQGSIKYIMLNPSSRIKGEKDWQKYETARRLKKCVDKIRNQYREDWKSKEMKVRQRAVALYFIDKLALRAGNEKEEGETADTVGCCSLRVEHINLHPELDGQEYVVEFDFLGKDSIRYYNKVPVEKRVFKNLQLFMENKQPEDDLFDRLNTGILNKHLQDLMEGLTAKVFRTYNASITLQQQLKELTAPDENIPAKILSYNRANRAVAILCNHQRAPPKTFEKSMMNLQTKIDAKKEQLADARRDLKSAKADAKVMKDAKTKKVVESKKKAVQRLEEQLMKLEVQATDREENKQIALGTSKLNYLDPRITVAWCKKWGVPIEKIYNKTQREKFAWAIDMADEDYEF
As to the kind of experiment: Inhibition of human recombinant TOP1-mediated relaxation of supercoiled Escherichia coli pBR322 DNA at 20 uM after 30 mins by transillumination.
Details: not given
The method, boiled down: (§2)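 Relaxation assay: 100 ng supercoiled pBR322 with 0.4 units recombinant human topo I, ± compound (DMSO stocks 20 mM), 37 °C, 30 min. Buffer was 10 mM Tris–HCl pH 7.9, 150 mM NaCl, 0.1% BSA, 1 mM spermidine, 5% glycerol. Stopped with sarcosyl/bromophenol blue/glycerol, then 1% agarose gel in TAE at 15 V for 7 h. Ethidium bromide stain, UV transillumination, bands quantitated by densitometry.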
For `Oc1cccc(-c2cc(-c3ccccc3)nc(-c3ccccn3)c2)c1`, the inhibition – broadly, the percentage by which the read-out fell short of the control – amounted to 2.8%.

On to `Oc1cccc(-c2cc(-c3ccccc3)cc(-c3ccncc3)n2)c1`, for which the inhibition was determined as 25.4%.

On to `Oc1cccc(-c2cc(-c3ccccc3)nc(-c3cccs3)c2)c1`, for which the inhibition worked out at 2%.

For `Oc1cccc(-c2cc(-c3ccccc3)cc(-c3ccsc3)n2)c1`, the inhibition was 6.8%.

With `Oc1cccc(-c2cc(-c3ccccc3)nc(-c3cccnc3)c2)c1`, the inhibition was 1.5%.

In the case of `Oc1cccc(-c2cc(-c3ccccc3)nc(-c3ccccc3)c2)c1`, the inhibition stood at 0%.

With `Oc1cccc(-c2cc(-c3ccccc3)cc(-c3ccccc3)n2)c1`, the inhibition is 0%.

The next experiment deals with DNA topoisomerase 2-alpha (Homo sapiens) (UniProt P11388). As to the kind of experiment: Inhibition of human recombinant TOP2A-mediated relaxation of supercoiled Escherichia coli pBR322 DNA at 100 uM after 30 mins by transillumination.
Chain of DNA topoisomerase 2-alpha (Homo sapiens) (P11388 whole entry): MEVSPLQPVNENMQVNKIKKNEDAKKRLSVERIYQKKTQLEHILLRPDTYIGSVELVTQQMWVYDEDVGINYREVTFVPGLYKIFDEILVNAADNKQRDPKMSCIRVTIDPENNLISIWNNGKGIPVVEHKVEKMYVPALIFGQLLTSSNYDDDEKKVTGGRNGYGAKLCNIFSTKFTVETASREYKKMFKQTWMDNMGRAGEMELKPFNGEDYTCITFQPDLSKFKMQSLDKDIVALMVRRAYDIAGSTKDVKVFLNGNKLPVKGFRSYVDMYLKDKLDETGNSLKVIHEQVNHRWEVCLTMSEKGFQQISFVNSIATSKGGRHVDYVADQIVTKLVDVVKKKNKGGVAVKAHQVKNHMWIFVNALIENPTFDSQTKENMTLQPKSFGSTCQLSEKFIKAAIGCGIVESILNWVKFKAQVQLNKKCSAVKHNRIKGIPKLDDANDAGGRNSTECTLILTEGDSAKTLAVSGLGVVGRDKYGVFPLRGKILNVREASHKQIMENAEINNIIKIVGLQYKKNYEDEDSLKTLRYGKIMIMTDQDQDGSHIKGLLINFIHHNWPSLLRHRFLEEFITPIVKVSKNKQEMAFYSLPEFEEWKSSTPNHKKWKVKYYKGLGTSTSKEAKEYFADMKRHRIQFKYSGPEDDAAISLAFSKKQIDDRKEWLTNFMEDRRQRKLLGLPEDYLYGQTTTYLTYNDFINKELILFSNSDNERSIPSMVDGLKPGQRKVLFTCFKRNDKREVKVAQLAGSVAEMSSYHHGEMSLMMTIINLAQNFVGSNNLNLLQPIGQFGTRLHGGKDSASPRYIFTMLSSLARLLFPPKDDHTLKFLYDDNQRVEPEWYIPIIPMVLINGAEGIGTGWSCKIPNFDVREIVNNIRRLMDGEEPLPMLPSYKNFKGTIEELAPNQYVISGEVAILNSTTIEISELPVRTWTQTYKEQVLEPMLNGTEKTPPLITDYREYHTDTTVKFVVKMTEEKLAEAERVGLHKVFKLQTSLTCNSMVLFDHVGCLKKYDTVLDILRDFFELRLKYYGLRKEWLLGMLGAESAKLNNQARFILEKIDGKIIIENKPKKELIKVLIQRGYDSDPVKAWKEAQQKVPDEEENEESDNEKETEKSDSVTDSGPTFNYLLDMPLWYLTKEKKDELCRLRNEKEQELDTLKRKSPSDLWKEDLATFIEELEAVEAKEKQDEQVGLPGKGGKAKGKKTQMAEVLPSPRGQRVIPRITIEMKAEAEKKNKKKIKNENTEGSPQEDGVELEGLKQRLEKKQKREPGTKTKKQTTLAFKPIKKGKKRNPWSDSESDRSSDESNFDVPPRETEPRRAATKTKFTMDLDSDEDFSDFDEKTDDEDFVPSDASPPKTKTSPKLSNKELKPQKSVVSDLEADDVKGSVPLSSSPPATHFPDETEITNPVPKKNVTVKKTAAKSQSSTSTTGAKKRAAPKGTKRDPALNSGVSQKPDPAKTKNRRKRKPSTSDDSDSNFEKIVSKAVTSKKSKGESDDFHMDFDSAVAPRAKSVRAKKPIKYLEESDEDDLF
Details: not given
The method, boiled down:
(§3)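 200 ng supercoiled pBR322 with topo II, ± compound, 30 °C for 30 min. Buffer was 10 mM Tris–HCl pH 7.9, 50 mM NaCl, 5 mM MgCl₂, 1 mM EDTA, 1 mM ATP, BSA. Stopped with 7 mM EDTA, then 1% agarose gel in TAE at 25 V for 4 h. Ethidium bromide stain, UV transillumination, supercoiled DNA quantitated.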
Consider `Oc1cccc(-c2cc(-c3ccccc3)nc(-c3ccccn3)c2)c1`, for which the inhibition was found to be 48.1%.

In the case of `Oc1cccc(-c2cc(-c3ccccc3)cc(-c3ccncc3)n2)c1`, the inhibition was determined as 3.1%.

Regarding `Oc1cccc(-c2cc(-c3ccccc3)nc(-c3cccs3)c2)c1`, the inhibition is 57.5%.

Regarding `Oc1cccc(-c2cc(-c3ccccc3)cc(-c3ccsc3)n2)c1`, the inhibition amounted to 51.8%.

In the case of `Oc1cccc(-c2cc(-c3ccccc3)nc(-c3cccnc3)c2)c1`, the inhibition is 37.1%.

Regarding `Oc1cccc(-c2cc(-c3ccccc3)nc(-c3ccccc3)c2)c1`, the inhibition amounted to 68.2%.

Take `Oc1cccc(-c2cc(-c3ccccc3)cc(-c3ccccc3)n2)c1`: the inhibition was 48.4%.

The target in another experiment is T1, DNA topoisomerase 1 (Homo sapiens). As to the kind of experiment: Inhibition of human recombinant TOP1-mediated relaxation of supercoiled Escherichia coli pBR322 DNA at 100 uM after 30 mins by transillumination.
Details: not given
An outline of the steps: as §2
Consider `Oc1cccc(-c2cc(-c3ccccc3)nc(-c3ccccn3)c2)c1`, for which the inhibition was 10.8%.

Turning to `Oc1cccc(-c2cc(-c3ccccc3)cc(-c3ccncc3)n2)c1`, the inhibition was 70.4%.

Consider `Oc1cccc(-c2cc(-c3ccccc3)nc(-c3cccs3)c2)c1`, for which the inhibition is 9.1%.

Take `Oc1cccc(-c2cc(-c3ccccc3)cc(-c3ccsc3)n2)c1`: the inhibition came out at 75.8%.

For `Oc1cccc(-c2cc(-c3ccccc3)nc(-c3cccnc3)c2)c1`, the inhibition is 8.1%.

For the molecule `Oc1cccc(-c2cc(-c3ccccc3)nc(-c3ccccc3)c2)c1`, the inhibition worked out at 11.5%.

`Oc1cccc(-c2cc(-c3ccccc3)cc(-c3ccccc3)n2)c1`: the inhibition was found to be 12.9%.

The test system of another experiment is HL-60. As to the kind of experiment: Cytotoxicity against human HL60 cells after 2 days by automatic ELISA reader system. It is filed as functional, cell-based. The note with it: HL-60, 48 h. The method, boiled down: as §1
Molecule `Oc1cccc(-c2cc(-c3ccccc3)nc(-c3ccccn3)c2)c1` gave a half-maximal inhibitory concentration (IC50) of 15.1 µM.

Molecule `Oc1cccc(-c2cc(-c3ccccc3)cc(-c3ccncc3)n2)c1` showed an IC50 of 23.9 µM.

On to `Oc1cccc(-c2cc(-c3ccccc3)nc(-c3cccs3)c2)c1`, for which the IC50 is 18.9 µM.

`Oc1cccc(-c2cc(-c3ccccc3)cc(-c3ccsc3)n2)c1` came in with a half-maximal inhibitory concentration (IC50) of 10.3 µM.

In turn, `Oc1cccc(-c2cc(-c3ccccc3)nc(-c3cccnc3)c2)c1` had an IC50 of 12.6 µM.

In turn, `Oc1cccc(-c2cc(-c3ccccc3)nc(-c3ccccc3)c2)c1` gave an IC50 of 13.5 µM.

In the case of `Oc1cccc(-c2cc(-c3ccccc3)cc(-c3ccccc3)n2)c1`, the concentration for half-maximal inhibition (IC50) came to 11.5 µM.

The next experiment deals with DNA topoisomerase 2-alpha (Homo sapiens) (UniProt P11388). As to the kind of experiment: Inhibition of human recombinant TOP2A-mediated relaxation of supercoiled Escherichia coli pBR322 DNA at 20 uM after 30 mins by transillumination.
Details: not given
An outline of the steps:
as §3
With `Oc1cccc(-c2cc(-c3ccccc3)nc(-c3ccccn3)c2)c1`, the inhibition turned out to be 21.3%.

In the case of `Oc1cccc(-c2cc(-c3ccccc3)cc(-c3ccncc3)n2)c1`, the inhibition worked out at 1.8%.

Consider `Oc1cccc(-c2cc(-c3ccccc3)nc(-c3cccs3)c2)c1`, for which the inhibition is 34.7%.

`Oc1cccc(-c2cc(-c3ccccc3)cc(-c3ccsc3)n2)c1`: the inhibition was determined as 37.2%.

`Oc1cccc(-c2cc(-c3ccccc3)nc(-c3cccnc3)c2)c1`: the inhibition was found to be 21.3%.

For the molecule `Oc1cccc(-c2cc(-c3ccccc3)nc(-c3ccccc3)c2)c1`, the inhibition came out at 32%.

Consider `Oc1cccc(-c2cc(-c3ccccc3)cc(-c3ccccc3)n2)c1`, for which the inhibition came to 32%.

Source of the values: ChEMBL document CHEMBL1157776, “Synthesis, topoisomerase I and II inhibitory activity, cytotoxicity, and structure-activity relationship study of hydroxylated 2,4-diphenyl-6-aryl pyridines” (Bioorg Med Chem, 2010).
